Measured values published in ChEMBL document CHEMBL1149184, “Development of a new type of allosteric modulator of muscarinic receptors: hybrids of the antagonist AF-DX 384 and the hexamethonio derivative W84” (J Med Chem, 2004).

How the values were obtained:
[1] = molecular target: T1, Muscarinic acetylcholine receptor M2 (Sus scrofa) (UniProt P06199); experiment: Binding affinity towards Muscarinic acetylcholine receptor M2 in porcine heart using [3H]NMS as a radioligand
T1 sequence (whole entry): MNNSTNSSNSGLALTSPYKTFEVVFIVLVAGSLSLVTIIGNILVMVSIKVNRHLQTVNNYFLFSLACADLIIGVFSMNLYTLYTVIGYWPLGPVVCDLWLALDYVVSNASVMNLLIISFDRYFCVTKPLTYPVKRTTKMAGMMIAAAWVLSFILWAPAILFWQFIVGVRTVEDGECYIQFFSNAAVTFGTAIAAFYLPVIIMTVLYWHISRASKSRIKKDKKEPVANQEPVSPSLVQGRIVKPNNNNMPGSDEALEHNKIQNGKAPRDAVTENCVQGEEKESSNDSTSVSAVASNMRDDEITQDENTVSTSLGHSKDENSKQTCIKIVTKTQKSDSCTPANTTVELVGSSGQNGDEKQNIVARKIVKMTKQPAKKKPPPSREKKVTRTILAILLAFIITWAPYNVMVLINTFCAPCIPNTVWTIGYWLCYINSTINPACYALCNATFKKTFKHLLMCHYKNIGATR
Procedure, shortened: (§1)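 Porcine heart membranes with 0.2 nM [3H]NMS at 37 °C in 3 mM MgHPO4 / 50 mM Tris-HCl, pH 7.3, and varying test-compound concentrations. Incubation was 120–360 min to reach equilibrium. Nonspecific binding was taken with 1 μM atropine. Bound label was filtered and counted. Curves were fitted to the ternary complex model of allosteric interaction. Three to four independent experiments.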

[2] = molecular target: T1, Muscarinic acetylcholine receptor M2 (Sus scrofa); experiment: Emax dissociation towards Muscarinic acetylcholine receptor M2 in porcine heart using [3H]NMS as a radioligand
Procedure, shortened: (§2)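 Dissociation assay at 37 °C on porcine cardiac membranes in Mg/Tris buffer, pH 7.3. Membranes were preincubated 30 min with 0.2 nM [3H]NMS, then dissociation was started with 1 μM atropine ± test compound and tracked for 120 min. Apparent dissociation rate constants k-1 against log concentration were fitted with a four-parameter logistic curve.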

[3] = molecular target: T1, Muscarinic acetylcholine receptor M2 (Sus scrofa); experiment: Palpha towards Muscarinic acetylcholine receptor M2 in porcine heart using [3H]NMS as a radioligand; procedure, shortened: as §1
[4] = molecular target: T1, Muscarinic acetylcholine receptor M2 (Sus scrofa); experiment: Half-maximal reduction towards Muscarinic acetylcholine receptor M2 in porcine heart using [3H]NMS as a radioligand; procedure, shortened: as §2
[5] = test system: Muscarinic acetylcholine receptor M2 (Cavia porcellus); experiment: Binding affinity towards Muscarinic acetylcholine receptor M2 in guinea pig using [3H]-NMS as a radioligand
[6] = test system: Muscarinic acetylcholine receptor M2 (Cavia porcellus); experiment: Palpha towards Muscarinic acetylcholine receptor M2 in guinea pig using [3H]-AF-DX 384 as a radioligand
[7] = test system: Muscarinic acetylcholine receptor M2 (Cavia porcellus); experiment: Half-maximally reduction towards muscarinic 2 receptor in guinea pig using [3H]-AF-DX 384 as a radioligand
[8] = test system: Muscarinic acetylcholine receptor M2 (Cavia porcellus); experiment: Emax dissociation towards Muscarinic acetylcholine receptor M2 in guinea pig using [3H]NMS as a radioligand
[9] = test system: Muscarinic acetylcholine receptor M2 (Cavia porcellus); experiment: Emax dissociation towards Muscarinic acetylcholine receptor M2 in guinea pig using [3H]AF-DX 384 as a radioligand
[10] = test system: Muscarinic acetylcholine receptor M2 (Cavia porcellus); experiment: Binding affinity towards Muscarinic acetylcholine receptor M2 in guinea pig using [3H]-AF-DX 384 as a radioligand
[11] = test system: Muscarinic acetylcholine receptor M2 (Cavia porcellus); experiment: Palpha towards Muscarinic acetylcholine receptor M2 in guinea pig using [3H]NMS as a radioligand
[12] = test system: Muscarinic acetylcholine receptor M2 (Cavia porcellus); experiment: Half-maximal reduction towards Muscarinic acetylcholine receptor M2 in guinea pig using [3H]NMS as a radioligand

Structure (SMILES)	pKA [1]	Emax,diss [2]	Palpha [3]	pEC0.5,diss [4]	pKA [5]	Palpha [6]	pEC0.5,diss [7]	Emax,diss [8]	Emax,diss [9]	pKA [10]	Palpha [11]	pEC0.5,diss [12]
CCCN(CCCCCCN1C(=O)c2ccccc2C1=O)CC1CCCCN1CCNC(=O)N1c2ccccc2C(=O)Nc2cccnc21 (stereo not given)	6.71	100%	0.05	6.75	–	–	–	–	–	–	–	–
CC[N+](C)(C)CCCN1C(=O)c2ccccc2C1=O	–	–	–	–	4.12	< -2	3.33	100%	34%	4.44	-1.03	3.35
CCCCCC[N+](C)(C)CCCN1C(=O)c2ccccc2C1=O	–	–	–	–	5.08	-1.35	4.11	100%	82%	5.8	-1.55	4.06
C[N+](C)(C)CCCN1C(=O)c2ccccc2C1=O	–	–	–	–	3.95	< -2	3	100%	25%	4.51	-1.21	3.21
CCCN(CCC)CC1CCCCN1CCNC(=O)N1c2ccccc2C(=O)Nc2cccnc21 (stereo not given)	8.14	100%	< -2	4.65	–	–	–	–	–	–	–	–
C[N+](C)(CCCCCC[N+](C)(C)CCCN1C(=O)c2ccccc2C1=O)CCCN1C(=O)CCC1=O	–	–	–	–	5.24	-1.56	3.67	100%	68%	5.93	-0.49	4.82
CCCN(CCCCCC[N+](C)(C)CCCN1C(=O)c2ccccc2C1=O)CC1CCCCN1CCNC(=O)N1c2ccccc2C(=O)Nc2cccnc21 (stereo not given)	6.83	100%	-0.58	6.78	–	–	–	–	–	–	–	–
CCCN(CCCN1C(=O)c2ccccc2C1=O)CC1CCCCN1CCNC(=O)N1c2ccccc2C(=O)Nc2cccnc21 (stereo not given)	5.89	100%	1.07	6.87	–	–	–	–	–	–	–	–
CCCN(CCCN1C(=O)CCC1=O)CC1CCCCN1CCNC(=O)N1c2ccccc2C(=O)Nc2cccnc21 (stereo not given)	8.01	76%	-1.8	4.95	–	–	–	–	–	–	–	–
CCC[N+](C)(C)CCCN1C(=O)c2ccccc2C1=O	–	–	–	–	3.55	< -2	2.98	90%	73%	4.1	-0.78	3.76
